Laboratory results reported in ChEMBL document CHEMBL4765303, “Synthesis and evaluation of butein derivatives for in vitro and in vivo inflammatory response suppression in lymphedema” (Eur J Med Chem, 2020).
≈ marks a conversion by molar mass, not a printed value. Calls of active or inactive are those of the source. The calls are words filed in the database; no cut-off is given here.

Columns and labels:
[1] = Inhibition of LPS stimulated TNF alpha production in Balb/c mouse peritoneal macrophages measured by ELISA plate reader method; type: functional; conditions: Macrophage
Mus musculus [2] = assay: Antiinflammatory activity in orally dosed surgical-induced lymphedema ICR mouse model assessed as reduction in Fabp4 mRNA expression administered 7 days before surgery and measured 7 days after surgery by RT-PCR analysis; type: functional, organism-based; conditions: time 14.0 day
Mus musculus [3] = assay: Antiinflammatory activity in orally dosed surgical-induced lymphedema ICR mouse model assessed as reduction in Fabp4 administered 7 days before surgery and measured 7 days after surgery by Western blot analysis; type: functional, organism-based; conditions: time 14.0 day
[4] = Metabolic stability in rat liver microsomes assessed as percentage of compound remaining after 30 mins; type: ADME, Microsome; conditions: read-out: Stabilty
In short: (§1)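 Phase I stability in liver microsomes from mouse, rat and human. Percent of compound remaining measured 30 min after reaction. Buspirone included as a control metabolized in Phase I.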

Mus musculus [5] = assay: Antiinflammatory activity in orally dosed surgical-induced lymphedema ICR mouse model assessed as reduction in PPARgamma expression administered 7 days before surgery and measured 7 days after surgery by Western blot analysis; type: functional, organism-based; conditions: time 14.0 day
[6] = Dissociation constant, pKa of compound; type: physicochemical
[7] = Kinetic solubility of compound in water; type: physicochemical; conditions: read-out: Kinetic_solubility
[8] = Tmax in CD-1 mouse at 100 mg/kg, po measured upto 1440 mins by LC/MS/MS analysis; type: ADME, organism-based; conditions: in vivo
In short: (§2)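 Male CD-1 mice, 5 weeks old, dosed once, either by tail vein at 1 mg/kg or orally at 20 mg/kg or 100 mg/kg. Plasma levels give Cmax, Tmax and AUC. Values are mean ± SD from three mice. A prodrug is quantified through its main metabolite, the parent compound (LOQ <1 ng/mL).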

Mus musculus [9] = assay: Antiinflammatory activity in orally dosed surgical-induced lymphedema ICR mouse model assessed as reduction in TNF-alpha mRNA expression administered 7 days before surgery and measured 7 days after surgery by RT-PCR analysis; type: functional, organism-based; conditions: time 14.0 day
[10] = Cmax in CD-1 mouse at 20 mg/kg, po measured upto 1440 mins by LC/MS/MS analysis; type: ADME, organism-based; design: route oral, dose 20 mg/kg, time <=1440; conditions: in vivo; in short: as §2
[11] = Cmax in CD-1 mouse at 100 mg/kg, po measured upto 1440 mins by LC/MS/MS analysis; type: ADME, organism-based; design: route oral, dose 100 mg/kg, time <=1440; conditions: in vivo; in short: as §2
[12] = Tmax in CD-1 mouse at 20 mg/kg, po measured upto 1440 mins by LC/MS/MS analysis; type: ADME, organism-based; conditions: in vivo; in short: as §2
Mus musculus [13] = assay: Antiinflammatory activity in orally dosed surgical-induced lymphedema ICR mouse model assessed as reduction in PPARgamma mRNA expression administered 7 days before surgery and measured 7 days after surgery by RT-PCR analysis; type: functional, organism-based; conditions: time 14.0 day
[14] = AUC (0 to infinity) in CD-1 mouse at 1 mg/kg, iv measured upto 1440 mins by LC/MS/MS analysis; type: ADME, organism-based; design: route intravenous, dose 1 mg/kg, time <=1440; conditions: in vivo, 24 h; in short: as §2
[15] = Cmax in CD-1 mouse at 1 mg/kg, iv measured upto 1440 mins by LC/MS/MS analysis; type: ADME, organism-based; design: route intravenous, dose 1 mg/kg, time <=1440; conditions: in vivo; in short: as §2
Mus musculus [16] = assay: Antiinflammatory activity in orally dosed surgical-induced lymphedema ICR mouse model assessed as reduction in neutrophil infiltration administered for 7 days before surgery and measured 7 days after surgery; type: functional, organism-based; conditions: time 14.0 day
In short: (§3)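 Surgical lymphedema model in male ICR mice with oral pretreatment starting 7 days before surgery. Right hind-limb tissue taken 15–25 mm distal on day 7 post-surgery and H&E-stained to assess dermal tissue and neutrophils. Groups: normal, vehicle, treated.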

[17] = AUC (0 to infinity) in CD-1 mouse at 100 mg/kg, po measured upto 1440 mins by LC/MS/MS analysis; type: ADME, organism-based; design: route oral, dose 100 mg/kg, time <=1440; conditions: in vivo; in short: as §2
[18] = Metabolic stability in human liver microsomes assessed as percentage of compound remaining after 30 mins; type: ADME, Microsome; conditions: read-out: Stabilty; in short: as §1
[19] = Tmax in CD-1 mouse at 1 mg/kg, iv measured upto 1440 mins by LC/MS/MS analysis; type: ADME, organism-based; conditions: in vivo; in short: as §2
[20] = Metabolic stability in mouse liver microsomes assessed as percentage of compound remaining after 30 mins; type: ADME, Microsome; conditions: read-out: Stabilty; in short: as §1
[21] = AUC (0 to infinity) in CD-1 mouse at 20 mg/kg, po measured upto 1440 mins by LC/MS/MS analysis; type: ADME, organism-based; design: route oral, dose 20 mg/kg, time <=1440; conditions: in vivo, 24 h; in short: as §2
Mus musculus [22] = assay: Antiinflammatory activity in orally dosed surgical-induced lymphedema ICR mouse model assessed as reduction in dermal layer lymphedema tissue administered for 7 days before surgery and measured 7 days after surgery; type: functional, organism-based; conditions: time 14.0 day; in short: as §3
[23] = Inhibition of LPS stimulated TNF alpha production in Balb/c mouse peritoneal macrophages at 20 uM measured by ELISA plate reader method; type: functional; conditions: Macrophage
In short: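 Thioglycollate-elicited peritoneal exudate cells from male Balb/c mice, adherent fraction after overnight plating at 37 °C. Cells stimulated with 100 ng/mL LPS for 24 h with compound at 20 µM. Supernatant TNF-α measured by ELISA. Mean ± SD, n = 3.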

Mus musculus [24] = assay: Antiinflammatory activity in orally dosed surgical-induced lymphedema ICR mouse model assessed as reduction in TNF-alpha expression administered 7 days before surgery and measured 7 days after surgery; conditions: time 14.0 day
Mus musculus [25] = assay: Antiinflammatory activity in orally dosed surgical-induced lymphedema ICR mouse model assessed as reduction in PPARgamma expression administered 7 days before surgery and measured 7 days after surgery by immunofluorescence analysis; type: functional, organism-based; conditions: time 14.0 day
In short: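 Surgical lymphedema in male ICR mice with oral pretreatment. Limb tissue harvested on day 7 post-surgery. Sections immunostained with anti-mouse PPARγ, Alexa Fluor 488 secondary and DAPI, then examined by fluorescence microscopy.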

Mus musculus [26] = assay: Antiinflammatory activity in orally dosed surgical-induced lymphedema ICR mouse model assessed as reduction in lymphedema volume administered for 7 days before surgery and measured 7 days after surgery relative to control; type: functional; conditions: time 14 day
In short: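 Lymphedema induced in the right lower limb of anesthetized male ICR mice by removing the superficial inguinal, popliteal and deep inguinal lymph nodes and a femoral lymphatic vessel, with limited cautery. Oral dosing at 100 mg/kg/day started 7 days before surgery and continued every 2 days afterwards. Limb volume measured by caliper on day 7 by blinded observers and compared with vehicle.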

[27] = Oral bioavailability in CD-1 mouse at 20 mg/kg measured upto 1440 mins by LC/MS/MS analysis; type: ADME, organism-based; conditions: in vivo, 24 h
In short: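 Male CD-1 mice (5 weeks) dosed orally at 20 mg/kg, with a 1 mg/kg tail-vein reference group. Bioavailability calculated as (AUCpo/AUCiv) × 100. Mean ± SD, three mice.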

## COc1ccc(C(=O)Oc2cc(O)ccc2C(=O)/C=C/c2ccc(O)c(O)c2)cc1
[1]
  IC50: 20.8 µM

## O=C(/C=C/c1ccc(O)c(O)c1)c1ccc(O)cc1O [BUTEIN]
Mus musculus [2]
  inhibition: Active
Mus musculus [3]
  inhibition: Active
[4]
  remaining at 0.5 h: 18.1%
Mus musculus [5]
  inhibition: Active
[6]
  pKa: 7.96
[7]
  solubility kinetic: 21 µg/mL (≈ 77.1 µM)
[8]
  Tmax: 18 min
Mus musculus [9]
  inhibition: Active
[10]
  Cmax: 43 ng/mL
[11]
  Cmax: 601 ng/mL
[12]
  Tmax: 18 min
Mus musculus [13]
  inhibition: Active
[14]
  AUC: 6.7 ng·h/mL
[15]
  Cmax: 41 ng/mL
Mus musculus [16]
  inhibition: Active
[17]; CD-1, mouse
  AUC(0-inf): 251 ng·h/mL
[18]
  remaining at 0.5 h: 61.6%
[19]
  Tmax: 6 min
[20]
  remaining at 0.5 h: 9.93%
[1]
  IC50: 43.3 µM
[21]
  AUC: 21 ng·h/mL
Mus musculus [22]
  inhibition: Active
[23]
  inhibition at 20 µM: 20%
Mus musculus [24]
  inhibition: Active
Mus musculus [25]
  inhibition: Active
Mus musculus [26]
  inhibition (INH): 52%

## O=C(/C=C/c1ccc(O)c(O)c1)c1ccc(Cl)cc1
[4]
  remaining at 0.5 h: 21.1%
[6]
  pKa: 9.23
[7]
  solubility kinetic: 28 µg/mL (≈ 102 µM)
[18]
  remaining at 0.5 h: 38%
[20]
  remaining at 0.5 h: 7.26%
[1]
  IC50: 17.3 µM
[23]
  inhibition at 20 µM: 62%
Mus musculus [26]
  inhibition (INH): 53%

## CC(C)Oc1cc(O)ccc1C(=O)/C=C/c1ccc(O)c(O)c1
[23]
  inhibition at 20 µM: 64%

## O=C(Oc1cc(O)ccc1C(=O)/C=C/c1ccc(O)c(O)c1)c1ccc(Cl)cc1
[1]
  IC50: 17.9 µM

## Cc1ccc(C(=O)Oc2cc(O)ccc2C(=O)/C=C/c2ccc(O)c(O)c2)cc1
[1]
  IC50: 18.9 µM

## O=C(/C=C/c1ccc(O)c(O)c1)c1ccc(O)cc1F
[23]
  inhibition at 20 µM: 32%

## Cc1cc(O)ccc1C(=O)/C=C/c1ccc(O)c(O)c1
[1]
  IC50: 48.4 µM
[23]
  inhibition at 20 µM: 41%

## O=C(/C=C/c1ccc(F)c(O)c1)c1ccc(O)cc1O
[23]
  inhibition at 20 µM: 22%

## Cc1ccc(C(=O)/C=C/c2ccc(O)c(O)c2)cc1
[1]
  IC50: 18.6 µM
[23]
  inhibition at 20 µM: 61%

## O=C1CC2(CCCC2)CC(=O)N1CCCCN1CCN(c2ncccn2)CC1 [BUSPIRONE]
[4]
  remaining at 0.5 h: 0.0928%
[18]
  remaining at 0.5 h: 4.7%
[20]
  remaining at 0.5 h: 0.0183%

## CC(=O)Oc1ccc(C(=O)/C=C/c2ccc(OC(C)=O)c(OC(C)=O)c2)c(OC(C)=O)c1
[1]
  IC50: 12.8 µM
[23]
  inhibition at 20 µM: 73%

## O=C(Oc1cc(O)ccc1C(=O)/C=C/c1ccc(O)c(O)c1)c1ccccc1
Mus musculus [2]
  inhibition: Active
Mus musculus [3]
  inhibition: Active
[4]
  remaining at 0.5 h: 7%
Mus musculus [5]
  inhibition: Active
[6]
  pKa: 3.38
[7]
  solubility kinetic: 136 µg/mL (≈ 361 µM)
[8]
  Tmax: 24 min
Mus musculus [9]
  inhibition: Active
[10]
  Cmax: 83 ng/mL
[11]
  Cmax: 1600 ng/mL
[12]
  Tmax: 24 min
[27]
  F: 4%
Mus musculus [13]
  inhibition: Active
[14]
  AUC: 163 ng·h/mL
[15]
  Cmax: 110 ng/mL
Mus musculus [16]
  inhibition: Active
[17]; mouse, 24 h
  AUC: 1224 ng·h/mL
[18]
  remaining at 0.5 h: 2%
[19]
  Tmax: 12 min
[20]
  remaining at 0.5 h: 4%
[1]
  IC50: 14.6 µM
[21]
  AUC: 141 ng·h/mL
Mus musculus [22]
  inhibition: Active
[23]
  inhibition at 20 µM: 51%
Mus musculus [24]
  inhibition: Active
Mus musculus [25]
  inhibition: Active
Mus musculus [26]
  inhibition (INH): 70%
